From PubChem
The list is not random: actives were taken first. Their share in the collection is about 2.2%.
PvdQ acylase: P. aeruginosa PvdQ acylase inhibition | purified PvdQ acylase, fluorescence plate reader | inhibition, % at 10 µM | 340,000 tested, 0.063% active; in the data active = inhibition above about 30%, passing the limit was not always enough; inconclusive = no clear call, values can overlap the other calls;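 note: 0% = vehicle neutral wells and 100% = reference inhibitor wells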
FN deposit inh: fibronectin deposition inhibition. AH1F fibroblasts, Alexa488-fibronectin deposition fluorescence, overnight. inhibition, % at 12.6 µM. 350,000 tested, 0.086% active;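 active = mean inhibition across replicates of 30% or more, regardless of how many single replicates reach that level; inconclusive = mean under 30% yet at least half of replicates reach 30%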;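 note: positive control wells lacked labelled fibronectin entirely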
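Schedule: 1 h cell adhesion before compound, then overnight fibronectin incubation; test system: AH1F fibroblast monolayer depositing Alexa488-labelled fibronectin into matrix; quantity: 10000 AH1F cells per well; probe or stimulus: fluorescent fibronectin at 24 nM final; signal: fluorescence, ex 485 nm, em 525 nm; evaluation: percent inhibition as loss of matrix-bound fibronectin fluorescence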
Env fusion inh: HIV envelope-mediated fusion inhibition; 360,000 tested, 1.1% active; AID 651610; HeLa-JRFL Env/CEM21 cell fusion, luciferase; inhibition, % at 12.3 µM;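 active = mean replicate inhibition score of at least 50 and every replicate individually at or above 50; inconclusive = only one of the two criteria met; inactive = mean below 50 and not all replicates reaching 50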;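 note: 0% = plate neutral controls and 100% = maraviroc near 300 nM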
PDI turbidity: blocks human protein disulfide isomerase activity | P07237 | PDI insulin aggregation turbidity, A650, 90 min | inhibition, % at 10 µM | 350,000 tested, 0.052% active | AID 588391;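 active = mean inhibition across replicates of 30% or more, whatever share of single replicates reach that level; inconclusive = mean inhibition below 30% while every single replicate reaches 30%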
ERp5 block: blocks human ERp5 reductase activity on insulin | Q15084 | ERp5 insulin aggregation, absorbance 650 nm, 90 min | inhibition, % at 9.99 µM | 350,000 tested, 0.05% active | AID 651711;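 active = mean replicate inhibition above about 25%, with every replicate also reaching it, limit read from the data, passing the limit was not always enough; inconclusive = only one of those two criteria met; inactive = neither criterion met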
Target sequence (Q15084 whole entry, looked up): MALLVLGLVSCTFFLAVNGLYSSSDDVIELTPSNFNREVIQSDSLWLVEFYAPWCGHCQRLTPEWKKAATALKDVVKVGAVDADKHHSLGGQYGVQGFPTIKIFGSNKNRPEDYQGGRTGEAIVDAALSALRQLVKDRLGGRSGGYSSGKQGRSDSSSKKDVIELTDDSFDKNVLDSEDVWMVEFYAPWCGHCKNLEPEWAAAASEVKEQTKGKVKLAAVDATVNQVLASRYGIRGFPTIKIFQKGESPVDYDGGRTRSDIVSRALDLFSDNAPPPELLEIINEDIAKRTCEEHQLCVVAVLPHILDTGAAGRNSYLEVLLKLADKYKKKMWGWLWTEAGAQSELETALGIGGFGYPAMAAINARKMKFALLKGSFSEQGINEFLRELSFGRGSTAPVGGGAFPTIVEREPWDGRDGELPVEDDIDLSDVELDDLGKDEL
rRNA inh HTS: inhibitors of bacterial rRNA selective over humanized ribosomes; E. coli WT GFP vs humanized-ribosome RFP mutants, fluorescence, 24 h; stronger effect = lower value; DMSO median 0, no signal -100; GFP signal change (wild-type ribosome), % (test concentration not listed); AID 720706; 350,000 tested, 1.6% active;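 active = significant combined selectivity score with lowered wild-type GFP, culture density cut under 30%, mutant RFP and density less affected; inactive = any of these conditions unmet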
Active calls of the source: *; i = inactive; ? = inconclusive; nt = no result shown; [ ] = dose if it differs, or a comment.

SMILES	PvdQ acylase	FN deposit inh	Env fusion inh	PDI turbidity	ERp5 block	rRNA inh HTS
COc1cccc(CN(C(=O)Cc2c[nH]c3ccccc23)C(C(=O)NC2CCCCC2)c2cccs2)c1 (configuration not stated)	3	5	91*	9	nt	nt
COc1ccc(CN(C)C[C@H]2Oc3ccc(NC(=O)Nc4ccc(F)cc4)cc3C(=O)N([C@@H](C)CO)C[C@@H]2C)cc1	nt	nt	nt	nt	2	1
CNC(=S)Nc1cc(S(=O)(=O)Nc2cc(Cl)ccc2Cl)ccc1N1CCCC1	-6	5	26	-2	0	-27*
O=C(NC1CCCCC1)C(c1ccccc1)n1c(=O)c(-c2ccco2)nc2ccccc21 (configuration not stated)	nt	-6	63*	nt	-1	-7
Cc1nc(C(=O)NNC(=O)c2cccc(Cl)c2)c(C(F)(F)F)o1	-14	-7	3	23	3	-27*
Cc1ccc(-c2ccccc2[C@@H]2[C@@H](C#N)N(C(=O)Cc3cccnc3)[C@@H]2CO)cc1	nt	-16	nt	nt	nt	-4
COc1ccc(CN2CC3(C2)CN(C(=O)Nc2ccc(F)cc2)[C@@H](CO)c2[nH]c4cc(OC)ccc4c23)cc1	nt	nt	nt	nt	nt	-61
CCOC(=O)C1=C(C)Nc2ccccc2N=C1NC(=O)C(c1ccccc1)c1ccccc1	-5	-5	15	10	0	-21*
C[C@@H]1CCCCO[C@@H](CN(C)Cc2ccc(C(F)(F)F)cc2)[C@@H](C)CN([C@@H](C)CO)C(=O)c2cc(NS(=O)(=O)c3ccc(Cl)cc3)ccc2O1	nt	-2	7[16.7 µM]	nt	-3	4
COc1cc2c(O)c3c(c(-c4ccc5c(c4)OCO5)c2cc1OC)C(=O)OC3	-1	13	63*	-7	nt	nt
CC(SCc1ccccc1)C(=O)N/N=C/c1cc2c(cc1Br)OCO2 (configuration not stated)	3	2	88*	24	nt	nt
O=C(C[C@H]1C[C@H]2c3cc(NC(=O)c4ccc5c(c4)OCO5)ccc3O[C@H]2[C@@H](CO)O1)NCc1ccc(Oc2ccccc2)cc1	nt	25	42[16.7 µM]	nt	-7	-5
CC(C)(C)n1nnnc1C(c1ccc(F)cc1)N(Cc1ccc(F)cc1)Cc1ccco1 (configuration not stated)	-10	-7	124*	-2	nt	nt
C/C(=N/NS(=O)(=O)c1ccc(CC(C)C)cc1)c1ccncc1	4	nt	65*	7	-4	7
O=C(NC(=S)Nc1ccc(Br)c(Cl)c1)C1CC1	-2	7	-13	2	7	-27*
Cc1cccc(NCc2cc(Cl)ccc2O)n1	-1	nt	nt	-15	-7	-52*
OCCCn1c(C2CCCN2c2nc(-c3ccc(F)cc3)cs2)nc2cc(C(F)(F)F)ccc21 (configuration not stated)	-11	-14	16	5	-1	5
O=C(CN1C(=O)NC2(CCCc3ccccc32)C1=O)c1ccc(Br)cc1 (configuration not stated)	-1	-1	6	-5	-1	-36*
CC(C)NC(=O)[C@@]1(C)c2ccccc2C(=O)N(Cc2cc(C(F)(F)F)cc(C(F)(F)F)c2)[C@H]1c1ccc(CO)cc1	nt	nt	-24[16.7 µM]	nt	nt	nt
O=C(CCN1CCCCC1)NCC[C@@H]1CC[C@H](NC(=O)c2ccc(F)cc2)[C@@H](CO)O1	nt	-9	?	nt	1	2
C[C@@H]1CCCCO[C@@H](CN(C)C(=O)Nc2ccc(C(F)(F)F)cc2)[C@H](C)CN([C@H](C)CO)C(=O)c2cc(NS(=O)(=O)c3ccc(F)cc3)ccc2O1	nt	-8	-78[16.7 µM]	nt	-2	5
COc1ccc2c3c([nH]c2c1)[C@@H](CO)N(C(=O)C1CCC1)CC31CCN(C(=O)c2ccccn2)CC1	nt	nt	nt	nt	5	-3
O=C(NCc1ccccc1)[C@H]1CCCN1C(=O)[C@H]1CCCN1C(=O)c1cccc2ccccc12	nt	2	1	nt	-5	-3
O=C(OCC(=O)N1CCN(c2ccccc2)CC1)c1cccc([N+](=O)[O-])c1	-5	-3	71*	0	-1	-3
CCCCc1c(-c2ccccc2OC)ncn1CCc1ccccc1OC	nt	12	31	nt	-6	-63
SMILES	PvdQ acylase	FN deposit inh	Env fusion inh	PDI turbidity	ERp5 block	rRNA inh HTS
O=C(C[C@H]1C/C=C\C[C@@H](Cc2ccc(F)cc2)C(=O)OC[C@H]2CCCN2C1=O)N[C@@H](CO)Cc1ccccc1	-7	2	9	-7	-1	-5
C[C@@H]1CCCCO[C@@H](CN(C)CC2CCCCC2)[C@H](C)CN([C@H](C)CO)C(=O)c2cc(NC(=O)NC3CCCCC3)ccc2O1	nt	4	70*[16.7 µM]	nt	nt	5
CCc1nnc(N/N=C/c2ccc(-c3ccc([N+](=O)[O-])cc3)o2)n1N	-9	-5	-3	-3	3	-37*
C[C@H]1CN([C@@H](C)CO)C(=O)c2cc(-c3cccnc3)cnc2O[C@@H]1CN(C)C(=O)c1cccc(F)c1	nt	0	-31[16.7 µM]	nt	-14	0
Cc1ccc(S(=O)(=O)Oc2ccccc2-c2ccccc2)cc1	17	-7	60*	-4	4	-15
COc1ccccc1N1CCN(C(=O)CSc2nc3ccccc3[nH]2)CC1	-9	nt	nt	0	7	-41*
O=C(N/N=C/c1cccc(Oc2ccccc2)c1)c1ccncc1	-20	-4	15	-5	5	-21*
CN1C[C@@H]2[C@H](c3ccccc31)[C@H](CO)N2C(=O)CN1CCOCC1	nt	nt	nt	nt	1	0
CCOc1cccc(C(=O)Nc2ccc3oc(Cc4ccc(Cl)cc4)nc3c2)c1	-11	nt	nt	10	-1	-30*
COCCN1CCCC(CNCc2cn(C)nc2-c2ccc(Oc3ccccc3)cc2)C1 (configuration not stated)	6	nt	18	8	-7	3
O=S(=O)(Nc1nc2ccccc2nc1NCC1CCCO1)c1ccccc1 (configuration not stated)	8	1	6	-2	-3	0
CN(C)CCCNc1ccc(-c2cc(Nc3cccc(Cl)c3)ncn2)cn1	-7	11	1	-1	1	-20*
Cc1ccc(S(=O)(=O)N(C)C[C@H]2OCCCC[C@@H](C)Oc3ccc(NS(=O)(=O)c4ccc(Cl)cc4)cc3C(=O)N([C@@H](C)CO)C[C@@H]2C)cc1	nt	9	-21[16.7 µM]	nt	2	0
CCCN(C)C[C@H]1Oc2cc(C#CCC3CCCC3)ccc2S(=O)(=O)N([C@H](C)CO)C[C@@H]1C	nt	nt	-2[16.7 µM]	nt	2	nt
COc1ccc(CCNc2oc(-c3cccc4ccccc34)nc2P(=O)(OC)OC)cc1OC	-62	3	69*	2	-1	-20
CCN1C(=NCCc2ccccn2)N[C@@H](c2cccc(C(F)(F)F)c2)C(C(=O)OC)=C1C	-19	5	-9	-2	-7	15
